Experimental data reported in PubChem BioAssay.
Active and inactive are the calls of the source.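 The calls were made as follows, unless noted: active = potentiation averaged over duplicate wells exceeding buffer-only control mean by more than 3 SD; inactive = the rest.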

Experiments:
[1] = thallium flux activation in parental CHO cells, counter-screen for KCNQ1 potentiator project (AID 493006;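 active = duplicate-averaged activation above buffer control mean plus 5 SD of those controls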;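 as to activation: fluorescence ratio of max minus min over baseline after K+ and Tl+ depolarization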); details: parental CHO-K1 cells, FluxOR thallium flux, at 10 µM; active compounds read high
Method in brief: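 Material: parental CHO-K1 cells, FluxOR dye-loaded; Also added: Potassium/thallium depolarization pulse; Schedule: overnight 37 °C plating, 90 min dye, 20 min dark compound; Signal: kinetic FluxOR fluorescence, 10 s baseline, 110 s after stimulus.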

[2] = target: Potassium voltage-gated channel subfamily KQT member 1 (Homo sapiens) (UniProt P51787); experiment: KCNQ1 potassium channel potentiators, confirmation, FluxOR thallium flux, CHO cells, duplicates (AID 493007); details: KCNQ1 cell line, FluxOR thallium flux fluorescence, at 10 µM; active compounds read high, % of reference activator effect, buffer zero;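 as to outcome: cells depolarized by a potassium plus thallium sulfate stimulus after compound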
Method in brief: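 System: KCNQ1-expressing CHO cell line; technique: kinetic thallium influx fluorescence with FluxOR dye, 10 s baseline, 110 s post-stimulus; timing: dye 90 min then compound 20 min, both at room temperature; controls: buffer-only wells as 0% and R-L3 activator as 100%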

[3] = target: Potassium voltage-gated channel subfamily KQT member 2 (Rattus norvegicus) (UniProt O88943); experiment: rat KCNQ2 channel potentiation, selectivity assay for KCNQ1 potentiator project, KCNQ2-CHO-K1 cells (AID 493009;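 active = mean duplicate potentiation above the buffer control mean plus 5 SD of buffer wells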;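 also: assay conditions were tuned for KCNQ1 rather than KCNQ2 modulators; signal is max minus min fluorescence divided by baseline after thallium stimulus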); details: FluxOR thallium flux fluorescence, at 10 µM; active compounds read high, scaled: buffer 0, activator control 100
[4] = target: Potassium voltage-gated channel subfamily KQT member 1 (Homo sapiens) (UniProt P51787); experiment: KCNQ1 channel current potentiators, confirmation, orthogonal assay for KCNQ1 potentiator project, IonWorks patch clamp, KCNQ1-CHO cells (AID 493184;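 active = current rise at least 3 SD above the untreated control mean in each of two repeat wells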); details: automated patch clamp current, at 10 µM; active compounds read high
Method in brief: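 Test system: KCNQ1-expressing CHO cells. Medium: pH 7.4 external bath. Probe or stimulus: voltage step from -90 mV holding to +40 mV, 2,000 ms. Compound: 10 µM final, single point. Detection: automated perforated-patch electrophysiology. Read-out: percent current increase versus pre-compound level. Repeats: two replicates.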

Sequence of Potassium voltage-gated channel subfamily KQT member 2 (Rattus norvegicus) (O88943 whole entry, looked up): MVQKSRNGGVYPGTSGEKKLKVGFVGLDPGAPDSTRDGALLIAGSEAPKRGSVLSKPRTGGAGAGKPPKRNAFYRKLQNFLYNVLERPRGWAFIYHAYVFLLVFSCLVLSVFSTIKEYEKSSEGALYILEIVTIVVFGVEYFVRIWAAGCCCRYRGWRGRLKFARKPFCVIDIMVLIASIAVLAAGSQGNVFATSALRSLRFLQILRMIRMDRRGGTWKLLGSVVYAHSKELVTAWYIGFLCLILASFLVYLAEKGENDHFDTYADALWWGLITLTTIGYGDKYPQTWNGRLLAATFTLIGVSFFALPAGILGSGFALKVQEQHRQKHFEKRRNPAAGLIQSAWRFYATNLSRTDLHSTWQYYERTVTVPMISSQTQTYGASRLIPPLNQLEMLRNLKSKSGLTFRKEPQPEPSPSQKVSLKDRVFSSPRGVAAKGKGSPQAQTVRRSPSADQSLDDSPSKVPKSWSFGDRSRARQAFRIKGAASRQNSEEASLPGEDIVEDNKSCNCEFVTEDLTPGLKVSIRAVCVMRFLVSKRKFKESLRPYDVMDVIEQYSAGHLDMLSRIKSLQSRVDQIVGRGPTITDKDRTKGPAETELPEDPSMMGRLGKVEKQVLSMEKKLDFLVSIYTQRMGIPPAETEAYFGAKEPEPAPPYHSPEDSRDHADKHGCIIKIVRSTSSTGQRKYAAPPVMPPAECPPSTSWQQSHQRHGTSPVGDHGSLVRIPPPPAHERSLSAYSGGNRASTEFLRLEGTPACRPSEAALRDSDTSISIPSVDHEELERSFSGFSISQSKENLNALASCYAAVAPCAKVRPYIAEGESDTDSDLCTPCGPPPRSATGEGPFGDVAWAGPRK
Sequence of Potassium voltage-gated channel subfamily KQT member 1 (Homo sapiens) (P51787 whole entry, looked up): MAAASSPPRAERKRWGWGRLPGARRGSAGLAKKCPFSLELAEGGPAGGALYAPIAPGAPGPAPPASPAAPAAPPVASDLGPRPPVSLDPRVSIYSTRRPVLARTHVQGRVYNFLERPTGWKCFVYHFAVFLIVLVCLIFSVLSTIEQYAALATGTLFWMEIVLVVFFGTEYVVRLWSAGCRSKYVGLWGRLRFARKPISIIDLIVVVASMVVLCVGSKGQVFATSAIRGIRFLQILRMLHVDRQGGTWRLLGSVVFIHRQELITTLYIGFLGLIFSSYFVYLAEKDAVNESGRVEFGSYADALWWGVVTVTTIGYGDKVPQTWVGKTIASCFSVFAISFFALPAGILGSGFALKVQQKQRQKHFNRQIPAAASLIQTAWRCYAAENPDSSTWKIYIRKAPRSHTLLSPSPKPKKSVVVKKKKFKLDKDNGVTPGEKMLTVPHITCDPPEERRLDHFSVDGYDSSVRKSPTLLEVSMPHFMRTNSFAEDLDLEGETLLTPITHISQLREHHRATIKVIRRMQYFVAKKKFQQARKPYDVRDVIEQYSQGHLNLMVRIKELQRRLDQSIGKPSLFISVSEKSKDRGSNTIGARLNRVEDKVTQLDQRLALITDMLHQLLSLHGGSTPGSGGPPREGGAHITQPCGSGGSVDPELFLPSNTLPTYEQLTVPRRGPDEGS

SMILES | activation [1] | potentiation [2] | potentiation [3] | outcome [4] | outcome [1] | outcome [2] | outcome [3]
CCCCN(CCCC)C(=S)N/N=C/c1c(C)[nH]n(-c2ccccc2)c1=O | 198% (active) | 123% (active) | 239% (active) | inactive | – | – | –
Oc1c(CN2CCN(c3ccccn3)CC2)cc(Cl)c2cccnc12 | 148% (active) | 35% (active) | 172% (active) | inactive | – | – | –
Fc1ccccc1Nc1nc(Cl)nc(Cl)n1 | – | – | – | inactive | inactive | inactive | inactive
Cc1ccc(-n2c(=S)[nH]c3sc4c(c3c2=O)CCC4)cc1 | 158% (active) | 42.5% (active) | 176% (active) | inactive | – | – | –
C=CCN1C(=O)C(CC(=O)NCC)SC1=Nc1ccc(S(N)(=O)=O)cc1 (stereo not given) | – | – | – | inactive | inactive | inactive | inactive
Cc1ccc(C(=O)OCC(=O)Nc2sc3c(c2C#N)CCCC3)cc1NC(=O)c1ccco1 | – | – | – | inactive | inactive | inactive | inactive
CC(=O)Nc1nc2c(F)cccc2s1 | – | – | – | inactive | inactive | inactive | inactive
O=C(c1ccccn1)c1ncc(C(F)(F)F)cc1Cl | – | – | – | inactive | inactive | inactive | inactive
CCOc1ccc(CCNC(=O)CSc2nc3ncc(Cl)cc3[nH]2)cc1OCC | – | – | – | inactive | inactive | inactive | inactive
CCSc1nc2c(sc3ccccc32)c(=O)n1C(C)C | 310% (active) | 206% (active) | 479% (active) | inactive | – | – | –
Cc1ccc(S(=O)(=O)NN2C(=O)/C(=C/c3cccs3)SC2=S)cc1 | 163% (active) | 22.5% (active) | 159% (active) | inactive | – | – | –
Cc1ccc(C)c(NS(=O)(=O)c2cc(C(=O)NCc3ccccn3)ccc2Cl)c1 | – | – | – | inactive | inactive | inactive | inactive
Cc1cc(C)c(S(=O)(=O)Nc2cccc3nsnc23)c(C)c1 | – | – | – | inactive | inactive | inactive | inactive
Cn1c(=S)[nH]c2scc(-c3cccs3)c2c1=O | 524% (active) | 218% (active) | 500% (active) | inactive | – | – | –
Nc1c(Cl)cc(C2=NCCn3nc4cc(C(F)(F)F)ccc4c32)cc1Cl | – | – | – | inactive | inactive | inactive | inactive
Cn1ncc2c(O/N=C(\N)c3ccc(C(F)(F)F)cc3)ncnc21 | – | – | – | inactive | inactive | inactive | inactive
CCCn1c(=S)[nH]c2ccc(C(F)(F)F)cc21 | 158% (active) | – | – | inactive | – | inactive | inactive
O=C1CC(c2cccs2)Cc2nc(NC(=O)C3CC3)ncc21 (stereo not given) | – | – | – | inactive | inactive | inactive | inactive
O=C(NC(=S)N1CCc2ccccc21)c1ccco1 | 198% (active) | 49.5% (active) | 226% (active) | inactive | – | – | –
CCc1ccc(C2c3[nH]c4ccccc4c3CCN2C(=O)CNC(N)=O)cc1 (stereo not given) | – | 31% (active) | 156% (active) | inactive | inactive | – | –

SMILES | activation [1] | potentiation [2] | potentiation [3] | outcome [4] | outcome [1] | outcome [2] | outcome [3]
Cc1ccc(NC(=S)N2CCC(N(C)CC3CCCO3)CC2)cc1 (stereo not given) | – | 19.5% (active) | – | inactive | inactive | – | inactive
COC(=O)c1ccc(CSc2ncnc3sc(C)c(C)c23)o1 | 155% (active) | 24% (active) | 163% (active) | inactive | – | – | –
CC(=O)N/C(=C/c1ccc2c(c1)OCO2)C(=O)O | – | – | – | inactive | inactive | inactive | inactive
CC(OC(=O)CC1Sc2ccccc2NC1=O)C(=O)NC1CCCC1 (stereo not given) | – | – | – | inactive | inactive | inactive | inactive
Cc1cc(C)cc(-n2ccnc2SCC(=O)Nc2nccs2)c1 | – | – | – | inactive | inactive | inactive | inactive
Cc1nc(SC(C)C(=O)c2c(N)n(C)c(=O)n(C)c2=O)c2c(C)c(C)sc2n1 (stereo not given) | 199% (active) | 86% (active) | 256% (active) | inactive | – | – | –
CCN1C(=O)/C(=C\C(=O)c2cccs2)c2cc(Br)ccc21 | – | – | – | inactive | inactive | inactive | inactive
Nc1ccc(C2(c3ccc(N)cc3)OC(=O)c3ccccc32)cc1 | – | – | – | inactive | inactive | inactive | inactive
Cc1ccc(OCCN2C(=O)c3ccccc3C2=O)c([N+](=O)[O-])c1 | – | – | – | inactive | inactive | inactive | inactive
COc1ccc(OC)c(NC(=O)C(=O)NNC(=O)C23CC4CC(CC(C4)C2)C3)c1 | 404% (active) | 244% (active) | 463% (active) | inactive | – | – | –
Cc1ccc(C)c2sc(NC(=O)c3nc4ccccc4s3)nc12 | – | 18% (active) | – | inactive | inactive | – | inactive
Cc1ccc(Sc2ccc(CN3CCCC3)cc2[N+](=O)[O-])cc1 | – | – | – | inactive | inactive | inactive | inactive
COc1ccc(C(=O)NC(=S)N2CCC(C)CC2)cc1Br | 185% (active) | 90% (active) | 290% (active) | inactive | – | – | –
O=C(CN1C2=NCCCN2c2ccccc21)c1ccc2c(c1)OCO2 | – | – | – | inactive | inactive | inactive | inactive
O=C(CSc1nc2cc(Cl)ccc2s1)c1ccco1 | – | 24% (active) | – | inactive | inactive | – | inactive
COc1ccc(-c2csc(NC(=S)NC(=O)c3ccco3)n2)cc1 | 264% (active) | 80.5% (active) | 216% (active) | inactive | – | – | –
CCOC(=O)c1c(-c2ccccc2)csc1NC(=S)NC | 286% (active) | 130% (active) | 324% (active) | inactive | – | – | –
Oc1[nH]c2c(Cl)cc(Cl)cc2c1N=NC(=S)NCC1CCCO1 (stereo not given) | 346% (active) | 277% (active) | 454% (active) | inactive | – | – | –
CC(=O)c1c(O)cc(C)n(-c2ccc(F)cc2)c1=O | – | – | – | inactive | inactive | inactive | inactive
O=C(/C=C/c1ccco1)NC(=S)Nc1ccccc1O | – | – | – | inactive | inactive | inactive | inactive

SMILES | activation [1] | potentiation [2] | potentiation [3] | outcome [4] | outcome [1] | outcome [2] | outcome [3]
N#C/C(=C\c1ccc(-c2ccccc2[N+](=O)[O-])o1)C(=O)Nc1nc(-c2cccs2)cs1 | 208% (active) | 56% (active) | 224% (active) | inactive | – | – | –
Cc1cc(C)n(CC(=O)N2CCCC(N3CCN(c4ccccc4C)CC3)C2)n1 (stereo not given) | 174% (active) | 79% (active) | 206% (active) | inactive | – | – | –
COCCCN=C1NN=C(c2cc(C)n(-c3ccccc3F)c2C)CS1 | – | – | – | inactive | inactive | inactive | inactive
CSc1ccccc1C(=O)NC1CCCc2ccccc21 (stereo not given) | – | – | – | inactive | inactive | inactive | inactive
Cc1ccc(NC(=O)C(=O)NNC(=O)c2ccccc2C)cc1Cl | 304% (active) | 112% (active) | 400% (active) | inactive | – | – | –
CC1=NN(C(=O)c2csc(C(C)C)c2)C(O)(C(F)(F)F)C1 (stereo not given) | 164% (active) | 61.5% (active) | 178% (active) | inactive | – | – | –
O=C(C1=C(O)C(=O)N(CC2CCCO2)C1c1ccc(Cl)cc1Cl)c1ccco1 (stereo not given) | – | – | – | inactive | inactive | inactive | inactive
O=C(Nn1c(Cc2cccs2)nc2ccccc2c1=O)c1cccs1 | – | – | – | inactive | inactive | inactive | inactive
O=C(Cn1c(=O)c2c(ncn2Cc2ccccc2)n(Cc2ccccc2)c1=O)N1CCc2ccccc21 | – | – | – | inactive | inactive | inactive | inactive
CS(=O)(=O)NN1C(=O)c2ccccc2NC1c1ccccc1F (stereo not given) | 143% (active) | 32.5% (active) | – | inactive | – | – | inactive
COc1cccc(NC(=O)NCC2CCN(Cc3ccc(F)cc3)CC2)c1 | – | – | – | inactive | inactive | inactive | inactive
CCC1CCC2(CC1)NNC(=S)NN2 | – | – | – | inactive | inactive | inactive | inactive
COc1ccc(C)c2sc(NC(=O)C3=COCCO3)nc12 | – | – | – | inactive | inactive | inactive | inactive
O=C(NC(=S)NCc1ccccc1)c1ccc(Br)o1 | 434% (active) | 313% (active) | 510% (active) | inactive | – | – | –
NC(=O)c1nsc(C(=O)N(CC(=O)NC2CCCCC2)c2ccc(Cl)cc2)c1N | – | – | – | inactive | inactive | inactive | inactive
CN(C)CCCN1c2ccccc2Sc2ccc(Cl)cc21 | – | – | – | inactive | inactive | inactive | inactive
COC(=O)c1sccc1NC(=S)NCc1ccc(Cl)cc1 | 144% (active) | 62.5% (active) | – | inactive | – | – | inactive
CCOc1ccc(NC(=S)NC(=O)c2ccco2)cc1 | – | 29% (active) | 180% (active) | inactive | inactive | – | –
CC(=O)Nc1ccc(NC(=O)c2cccc(C(=O)OC(C)C)n2)cc1 | – | – | – | inactive | inactive | inactive | inactive
CCC(C)c1ccccc1OCCCNC1CCCC1 (stereo not given) | – | – | – | inactive | inactive | inactive | inactive
